Measured values from different studies.
PDE5A: cGMP-specific 3',5'-cyclic phosphodiesterase (PDE5A, Homo sapiens, UniProt O76074)
HDAC2: Histone deacetylase 2 (HDAC2, Homo sapiens, UniProt Q92769)
PFF0160c: Dihydroorotate dehydrogenase (quinone), mitochondrial (PFF0160c, Plasmodium falciparum, UniProt Q08210)
MEP1A: Meprin A subunit alpha (MEP1A, Homo sapiens, UniProt Q16819)
PPO3: PPO3 (Agaricus bisporus, UniProt C7FF04)
AURKB: Aurora kinase B (AURKB, Homo sapiens, UniProt Q96GD4)
KDM1A: Lysine-specific histone demethylase 1A (KDM1A, Homo sapiens, UniProt O60341)
ARAF: Serine/threonine-protein kinase A-Raf (ARAF, Homo sapiens, UniProt P10398)

CCN1C(=O)[C@H]2Cc3c([nH]c4ccccc34)[C@H](c3ccc(OC)c(OC)c3)N2C1=O — IC50 (PDE5A; enzyme activity; inhibitor; FP): 7 µM
CCCON(Cc1ccc(C(=O)NO)cc1)C(=O)Nc1ccc(N(C)C)cc1 — IC50 (HDAC2; enzyme activity; inhibitor; fluorescence): 1.14 µM
O=C(Nc1ccn(Cc2ccc(O)cc2C(F)(F)F)n1)c1c(F)cccc1F — IC50 (Sodium channel protein type 9 subunit alpha (SCN9A, Homo sapiens, UniProt Q15858); ion current; inhibitor): > 10 µM
CCN1C(=O)[C@H]2Cc3c([nH]c4ccccc34)[C@@H](c3cccnc3)N2C1=O — IC50 (PDE5A; enzyme activity; inhibitor; FP): 0.14 µM
Cc1cc(Nc2ccc(C(F)(F)F)cc2)n2nc(OCCN)nc2n1 — IC50 (PFF0160c; enzyme activity; inhibitor): > 10 µM
CC(C)C[C@H]1CC(=O)N2CCC[C@H]2C(=O)N[C@@H](CCCCCC(=O)NO)C(=O)N[C@@H](Cc2c[nH]c3ccccc23)C(=O)N1 — IC50 (HDAC2; enzyme activity; inhibitor): 0.0035 µM
CN1CCN(c2ccc(Nc3ncc4cc(C#N)c(=O)n(C5CCCC5)c4n3)cc2)CC1 — IC50 (Tyrosine-protein kinase TXK (TXK, Homo sapiens, UniProt P42681); enzyme activity; inhibitor): 0.638 µM
O=C(CCN(Cc1ccncc1)Cc1ccc(Cl)c(O)c1F)NO — IC50 (MEP1A; enzyme activity; inhibitor): 0.646 µM
Cc1ccc(C(C)C)cc1NC(=O)COC(=O)/C=C/c1ccccc1O — IC50 (PPO3; enzyme activity; inhibitor): 1.81 µM
Cc1cc(Nc2cc3ncccc3c(N[C@@H]3C[C@H]4CC[C@@H](C3)N4CCC#N)n2)n[nH]1 — IC50 (AURKB; target engagement in cells; inhibitor; BRET): > 10 µM
Cc1cc(Nc2cccc(Cl)c2)n2[nH]c(=O)nc2n1 — IC50 (PFF0160c; enzyme activity; inhibitor): > 10 µM
COc1ccc([C@@H]2c3[nH]c4ccccc4c3C[C@H]3C(=O)N(c4ccc(Cl)cc4)C(=O)N23)cc1OC — IC50 (PDE5A; enzyme activity; inhibitor; FP): 5.36 µM
COc1ccc(N=Nc2c(N)nc(N)nc2N)cc1 — IC50 (PPO3; enzyme activity; inhibitor; absorbance): 43.8 µM
CCCSc1nc(Sc2nc3ccccc3s2)c2nnn(CCO)c2n1 — IC50 (KDM1A; enzyme activity; inhibitor; fluorescence): 0.847 µM
CC(C)(C)N1C(=O)[C@H]2Cc3c([nH]c4ccccc34)[C@H](c3cccnc3)N2C1=O — IC50 (PDE5A; enzyme activity; inhibitor; FP): 4.75 µM
Nc1nc(N)c(N=Nc2ccccc2[N+](=O)[O-])c(N)n1 — IC50 (PPO3; enzyme activity; inhibitor; absorbance): 34.1 µM
CCOCc1nc(O)c(-c2nnc(Cc3ccc(Cl)cn3)o2)c(O)c1-c1c(OC)cccc1OC — IC50 (Adenosine receptor A2a (ADORA2A, Homo sapiens, UniProt P29274); ligand displacement; radioligand): > 30 µM
C[C@@H]1Cc2ccccc2N1C(=O)NCCCCN(C)[C@@H]1Cc2cccc3[nH]c(=O)n(c23)C1 — IC50 (5-hydroxytryptamine receptor 2A (HTR2A, Homo sapiens, UniProt P28223); ligand displacement; radioligand): 3.7 µM
O=C(NC1CC2(C1)CN(C(=O)c1cc3ccccc3c(=O)[nH]1)C2)c1c[nH]nn1 — IC50 (Poly [ADP-ribose] polymerase 1 (PARP1, Homo sapiens, UniProt P09874); enzyme activity; inhibitor): 1.28 µM
COc1ccc(Nc2nc(N)c(C(=O)c3ccc(OC)c(OC)c3)s2)cc1 — IC50 (Sphingosine kinase 1 (SPHK1, Homo sapiens, UniProt Q9NYA1); enzyme activity; inhibitor): ~3 µM
COc1ccc([C@@H]2c3[nH]c4ccccc4c3C[C@H]3C(=O)N(C(C)(C)C)C(=O)N23)cc1OC — IC50 (PDE5A; enzyme activity; inhibitor; FP): 6.21 µM
CCCCc1ccc(-c2ccc(-c3cc(C(=O)O)c4cc(Cl)cc(Cl)c4n3)o2)cc1 — IC50 (Eukaryotic initiation factor 4A-I (EIF4A1, Homo sapiens, UniProt P60842); ATPase activity; inhibitor; absorbance): 52.1 µM
Cc1cc(Nc2cccc(Cl)c2)n2nc(CC3CC3)nc2n1 — IC50 (PFF0160c; enzyme activity; inhibitor): > 10 µM
O=C1Nc2ccc(I)cc2/C1=C/c1cc(Br)c(O)c(Br)c1 — IC50 (ARAF; enzyme activity; inhibitor; radiometric): 0.0154 µM
CCCSc1nc(Sc2nncs2)c2nnn(CCO)c2n1 — IC50 (KDM1A; enzyme activity; inhibitor; fluorescence): 1.05 µM
CC(C)(C)n1nc(-c2ccc3nc(OC4CC4)ccc3c2)c(C(N)=O)c1N — IC50 (AURKB; cell-free assay; inhibitor): > 10 µM
Cc1cc(Nc2cccc(Cl)c2)n2nc(CN(C)C)nc2n1 — IC50 (PFF0160c; enzyme activity; inhibitor): > 10 µM
Cc1ccc(C(C)C)cc1NC(=O)COC(=O)c1ccc(O)cc1 — IC50 (PPO3; enzyme activity; inhibitor): 18 µM
CNCCOc1nc2nc(C)cc(Nc3ccc(C(F)(F)F)cc3)n2n1 — IC50 (PFF0160c; enzyme activity; inhibitor): > 10 µM
Nc1nc(N)c(N=Nc2ccc([N+](=O)[O-])cc2)c(N)n1 — IC50 (PPO3; enzyme activity; inhibitor; absorbance): 40.6 µM
CCCCC[C@H](O)/C=C/[C@H]1[C@@H]2CO[C@@H](C2)[C@@H]1C/C=C\CCCC(=O)O — IC50 (Thromboxane A2 receptor (TBXA2R, Homo sapiens, UniProt P21731); ligand displacement; radioligand): 0.013 µM
CN(C)C/C=C/C(=O)Nc1cccc(C(=O)Nc2ccc(Nc3nccc(-c4cccnc4)n3)cc2)c1 — IC50 (Serine/threonine-protein kinase Nek3 (NEK3, Homo sapiens, UniProt P51956); enzyme activity; inhibitor; radiometric): 0.185 µM
COCCc1nc2nc(C)cc(Nc3cccc(Cl)c3)n2n1 — IC50 (PFF0160c; enzyme activity; inhibitor): > 10 µM
Cc1cnc(-c2ccc(-c3ccc(NC(=O)Nc4c(F)cc(F)cc4F)cc3F)c3c2C(=O)NC3)[nH]1 — IC50 (Cytoplasmic tyrosine-protein kinase BMX (BMX, Homo sapiens, UniProt P51813); enzyme activity; inhibitor): 0.0144 µM
COc1ccc(C2=NN(C3CCCCCC3)C(=O)[C@@H]3CC=CC[C@H]23)cc1-c1ccc(C(=O)NCC(N)=O)cc1 (relative stereo) — IC50 (3',5'-cyclic-AMP phosphodiesterase 4A (PDE4A, Homo sapiens, UniProt P27815); enzyme activity; inhibitor): 0.316 µM
Cc1ccc(C(C)C)cc1NC(=O)COC(=O)c1ccc(O)c(O)c1 — IC50 (PPO3; enzyme activity; inhibitor): 11 µM
C[S+]([O-])c1ccc(-c2nc(-c3ccncc3)c(-c3ccc(F)cc3)[nH]2)cc1 (stereo not drawn) — IC50 (ARAF; enzyme activity; inhibitor; lysate): > 10 µM
CC/C=C\C/C=C\C/C=C\C/C=C\C/C=C\CCCC(=O)O — IC50 (Deoxyribonuclease-1 (DNASE1, Bos taurus, UniProt P00639); enzyme activity; inhibitor): > 100 µM
Cc1cc(Nc2ccc(Cl)cc2)n2nc(CN)nc2n1 — IC50 (PFF0160c; enzyme activity; inhibitor): > 10 µM
O=C(CCN(Cc1ccc2c(c1)OCO2)Cc1ccc(Cl)c(O)c1F)NO — IC50 (MEP1A; enzyme activity; inhibitor): 0.159 µM
Cc1cc(Nc2cccc(Cl)c2)n2nc(CN)nc2n1 — IC50 (PFF0160c; enzyme activity; inhibitor): > 10 µM
Cc1cc(Nc2ccc(C(F)(F)F)cc2)c2ccccc2n1 — IC50 (PFF0160c; enzyme activity; inhibitor): 0.98 µM
